Bioassay records deposited in PubChem by Johns Hopkins Ion Channel Center.
RGS4 pot: potentiators or activators of RGS4; B-score at 10 µM; HEK293 M3R/inducible RGS4, carbachol calcium flux Fluo4; hits give low values; actives 0.92% (n = 310,000);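 active means B-score of the integrated calcium signal more than 4 SD below the library mean, with starting fluorescence not abnormally high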;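 further: negative B-score means reduced calcium response which marks RGS4 activation or potentiation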
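Detection: kinetic calcium fluorescence imaging with Fluo4-AM dye, 2 µM / Material: HEK293 cells with stable M3R and inducible RGS4 / Schedule: recording 10 s baseline at 1 Hz, 100 s post-agonist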
MrgX1 PAM: human MrgX1 positive allosteric modulation, primary screen; B-score at 10 µM; Q96LB2; MrgX1-HEK293, Fluo-4 calcium flux, FDSS; hits give high values; AID 588675; actives 0.63% (n = 310,000);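 active means plate-corrected calcium response at least 3 library SD above typical, normal starting fluorescence, not activating the receptor alone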;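 further: compound read alongside a low EC10 to EC30 dose of BAM8-22 agonist; peak minus trough fluorescence over baseline measured at the second addition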
Target sequence (Q96LB2 whole entry, looked up): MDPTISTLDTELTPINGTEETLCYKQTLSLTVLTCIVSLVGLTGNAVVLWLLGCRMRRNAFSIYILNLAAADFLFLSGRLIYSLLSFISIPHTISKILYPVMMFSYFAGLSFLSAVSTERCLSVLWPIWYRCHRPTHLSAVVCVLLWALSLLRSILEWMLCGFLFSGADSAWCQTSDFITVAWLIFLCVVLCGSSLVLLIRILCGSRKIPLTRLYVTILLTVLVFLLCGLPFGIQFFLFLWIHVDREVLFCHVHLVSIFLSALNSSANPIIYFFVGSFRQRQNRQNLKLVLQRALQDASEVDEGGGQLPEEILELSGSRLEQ
MrgX1 antag: human MrgX1 receptor antagonism, primary screen; MRGX1-HEK293 calcium flux, Fluo-4, BAM8-22 antagonism; hits give low values; B-score at 10 µM; actives 1.3% (n = 310,000); AID 588676;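 active means calcium-response B-score plate-corrected more than 3 library SD below zero, starting fluorescence within 5 deviations, no agonist response on first addition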;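 further: peak minus trough fluorescence over baseline after final BAM8-22 challenge near maximal dose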
RGS4 block: inhibitors of human RGS4; P49798; HEK293 M3R/RGS4 inducible, Fluo-4 calcium flux; hits give high values; triggered by carbachol at its EC20; B-score at 10 µM; actives 0.45% (n = 310,000); AID 463165;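 active means B-score, a plate-corrected calcium signal, over three deviations above library mean, with baseline fluorescence within five deviations of library mean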;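 further: RGS4 expression induced by doxycycline in cells with stable M3 receptor; B-score is computed from the integrated fluorescence ratio over baseline after carbachol; higher B-score means a larger calcium signal and so more RGS4 inhibition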
Target sequence (P49798 whole entry, looked up): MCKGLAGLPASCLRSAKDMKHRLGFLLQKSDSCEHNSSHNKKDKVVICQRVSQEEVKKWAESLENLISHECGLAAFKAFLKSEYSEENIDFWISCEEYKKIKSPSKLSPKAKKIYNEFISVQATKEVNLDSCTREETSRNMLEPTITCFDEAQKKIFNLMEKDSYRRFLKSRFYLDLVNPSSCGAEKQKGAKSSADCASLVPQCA
MrgX1 agonist: agonists of human MrgX1 receptor; AID 588627; B-score at 10 µM; Q96LB2; actives 0.44% (n = 310,000); MrgX1-HEK293 cells, Fluo-4 calcium fluorescence, agonist mode; hits give high values;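 active means calcium response B-score plate-corrected fluorescence ratio at least 3 library SD, with starting fluorescence B-score inside 5 SD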
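System: HEK293 cells stably expressing human MrgX1 receptor; Dosing: test compound in the initial addition of three; Schedule: overnight plating, then 30 min 37 °C plus 30 min room-temperature dye loading; Detection: kinetic calcium dye fluorescence, Fluo-4 NW; Controls: per-plate positive and negative controls for Z′ factor.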
RGS4 block valid: RGS4 inhibitor validation | shares compounds with RGS4 block | HEK293 M3R/RGS4, carbachol calcium Fluo-4 fluorescence; carbachol added at its EC20; 0 = buffer wells, 100 = carbachol control | calcium response, % at 10 µM | actives 65% (n = 1,700);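 active means duplicate-averaged calcium response above the buffer-only control mean plus 5 SD of those controls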;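 further: integrated fluorescence ratio F max minus min over baseline F0; higher response in RGS4-induced cells means RGS4 inhibition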
M3R Ca ctr: checks RGS4 inhibitor effects in non-induced HEK293 M3R cells. shares compounds with RGS4 block. carbachol calcium Fluo-4; submaximal (EC20) carbachol stimulus; buffer wells 0%, carbachol control wells 100%. activity (percent), % at 10 µM. actives 20% (n = 1,900); call rule not given here;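 further: RGS4 induction absent so cells express M3R without RGS4; higher means more calcium signal and flags a non-specific hit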
RGS4 inh ctr2: second RGS4 inhibitor counter-screen in uninduced cells lacking carbachol | actives 22% (n = 1,900) | shares compounds with RGS4 block | calcium response (agonist-mode artifact), % at 10 µM | HEK293 M3R/RGS4 non-induced, Fluo-4 calcium, no carbachol; normalised: buffer wells 0%, carbachol wells 100%;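 active means duplicate-averaged calcium rise in uninduced cells above buffer wells' mean plus 5 SD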
Large screens that a line does not name were inactive (follow-up assays come after a bar, where shown). Most compounds without a hit are left out; they make up all but 3.5% or so of the library.

N#C/C(=C\c1ccc(Cl)c([N+](=O)[O-])c1)c1ccccn1	RGS4 block 9.01 | RGS4 block valid 16.5% | M3R Ca ctr inactive | RGS4 inh ctr2 inactive
O=C(O)CCCN1C(=O)/C(=C/c2ccncc2)SC1=S	none
Cc1ccccc1-n1c(SCC(=O)N/N=C/c2sccc2C)nc2ccccc2c1=O	RGS4 block 5.5 | RGS4 block valid inactive | M3R Ca ctr inactive | RGS4 inh ctr2 inactive
CCCCc1nc2n[nH]c(N)c2c2c1CSC(C)(C)C2	RGS4 block 4.7 | RGS4 block valid inactive | M3R Ca ctr inactive | RGS4 inh ctr2 inactive
CCOc1ccc(/C(C)=N/NC(=O)C(OC)c2ccccc2)cc1 (centres undefined)	none
CC1CCN(C2=NN3C(=N)/C(=C\c4ccc(OC(=O)c5ccco5)cc4)C(=O)N=C3S2)CC1	none
O=C(NCc1ccccn1)c1c(O)c2cccc3c2n(c1=O)CC3	none
Cc1ccc(C2C(C#N)=C3N=C(N)c4ccccc4N3C3=C2C(=O)CCC3)cc1 (centres undefined)	none | M3R Ca ctr inactive | RGS4 inh ctr2 inactive
CCCCN(CCCC)c1nc(OC)nc(-n2nnc(C(C)=O)c2C)n1	none
CCC(=O)Nc1cccc(NC(=O)c2ccc3c(c2)OCCO3)c1	none | RGS4 block valid inactive | M3R Ca ctr inactive | RGS4 inh ctr2 inactive
CCn1c(CNc2ccc(Cl)cc2)nnc1SCC(=O)OC1CCCCC1	none
CC(=O)Oc1cc2c(cc1Cl)C1(CC(c3ccccc3Cl)O2)CC(C)(C)NC(=S)N1 (centres undefined)	RGS4 block 5 | RGS4 block valid 9.0% | M3R Ca ctr inactive | RGS4 inh ctr2 inactive
CCC(c1nnnn1Cc1ccco1)N(Cc1ccccc1OC)Cc1cc2cc(C)ccc2[nH]c1=O (centres undefined)	none
CC(C)(CO)NS(=O)(=O)c1ccc2c(c1)C(=NO)c1cc(S(=O)(=O)NC(C)(C)CO)ccc1-2	RGS4 block 11 | RGS4 block valid 16% | M3R Ca ctr inactive | RGS4 inh ctr2 inactive
CC1(C)CC(=O)C2=C(C1)OC(N)=C(C#N)C2c1ccoc1 (centres undefined)	none
C[C@]12C(=O)N(c3ccc(Cl)cc3)C(=O)N1[C@H]1c3ccccc3OC[C@@H]1[C@H]2c1ccccc1	none | RGS4 block valid inactive | M3R Ca ctr inactive | RGS4 inh ctr2 inactive
Oc1ccc(Cl)cc1/C=C/c1ccc2cccc(O)c2n1	none (no result: MrgX1 PAM, MrgX1 antag, MrgX1 agonist)
COc1ccc(N2C(=O)CC(N3CCN(C(=O)c4ccco4)CC3)C2=O)cc1 (centres undefined)	none
CCOc1ccc(NS(=O)(=O)c2ccc(C(=O)NCC3(N(C)C)CCCCC3)cc2)cc1	none
O=C(NC(C(=O)N/N=C/c1c2ccccc2cc2ccccc12)c1n[nH]c(=O)c2ccccc12)c1ccccc1 (centres undefined)	none | RGS4 block valid inactive | M3R Ca ctr inactive | RGS4 inh ctr2 128%
O=C(Nc1cc(C(F)(F)F)ccc1N1CCOCC1)c1n[nH]c(=O)c2ccccc12	RGS4 block 7.5 | RGS4 block valid 24% | M3R Ca ctr inactive | RGS4 inh ctr2 inactive
Cc1cc(-n2c(C)cc(C(=O)CN3C(=O)NC4(CCCC4)C3=O)c2C)no1	none
O=C1Nc2ccccc2/C1=C/c1ccc([N+](=O)[O-])cc1	RGS4 block 8.1 | RGS4 block valid inactive | M3R Ca ctr 30% | RGS4 inh ctr2 inactive
COc1cc2c(cc1OC)CN(C(=O)C(C)(C)C)CC2	none
NC(=O)c1ccc(NC(=O)COC(=O)c2cc(S(=O)(=O)N3CCOCC3)ccc2N2CCCCC2)cc1	none
Cc1ccc(N=Cc2ccc(O)cc2O)cc1F	RGS4 block 10 | RGS4 block valid 14% | M3R Ca ctr inactive | RGS4 inh ctr2 13%
CCOc1ccc(OCCC(=O)OCC(=O)c2c(N)n(C)c(=O)n(C)c2=O)cc1	none
O=C(/C=C/c1cccnc1)c1cccc(O)c1	RGS4 block 12.1 | RGS4 block valid 37.0% | M3R Ca ctr inactive | RGS4 inh ctr2 inactive
Cc1nc(-n2nnc(CO)c2CO)nc2c1CCC2	none
